Data taken from ChEMBL document CHEMBL1135836, “Cyclodextrin-derived host molecules as reversal agents for the neuromuscular blocker rocuronium bromide: synthesis and structure-activity relationships” (J Med Chem, 2002).

Legend:
Format in all cases: functional
Mus musculus [1] = organism: Mus musculus; experiment: In vitro reversal activity versus ~90% block by rocuronium in isolated mouse hemidiaphragm, expressed as effective conc.
Cavia porcellus [2] = experiment: In vivo reversal activity versus ~90% block by rocuronium in guinea pig, expressed as % of maximum reversal at 12 umol/kg conc.
How it was run: (§1)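 Male Dunkin-Hartley guinea pigs (600-900 g) anaesthetized ip with pentobarbitone 10 mg/kg plus urethane 1000 mg/kg, tracheotomized and artificially ventilated. Continuous iv rocuronium bromide infusion (~10 nmol kg-1 min-1) raised until steady-state twitch block of 85-90%. Increasing single iv doses of reversal agent given by a separate catheter. Max reversal is peak twitch recovery versus preblock height at highest dose tested; means ± SEM, n ≥ 2 or single experiment.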

Mus musculus [3] = organism: Mus musculus; experiment: In vitro reversal activity versus ~90% block by rocuronium in isolated mouse hemidiaphragm, expressed as % of maximum reversal at 144 uM conc.
Cavia porcellus [4] = experiment: In vivo reversal activity versus ~90% block by rocuronium in guinea pig
How it was run: (§2)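 Male Dunkin-Hartley guinea pigs (600-900 g), anaesthetized ip with pentobarbitone 10 mg/kg plus urethane 1000 mg/kg, tracheotomized and ventilated. Continuous iv rocuronium infusion (~10 nmol kg-1 min-1) was raised to a steady 85-90% block. Increasing iv doses of agent were given cumulatively. ED50 = 50% recovery versus preblock twitch, by regression. Mean ± SEM of at least two experiments, or one.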

Cavia porcellus [5] = experiment: In vivo reversal activity versus ~90% block by rocuronium in guinea pig, expressed as % of maximum reversal at 7.3 umol/kg conc.; how it was run: as §1
Mus musculus [6] = organism: Mus musculus; experiment: In vitro reversal activity versus ~90% block by rocuronium in isolated mouse hemidiaphragm, expressed as % of maximum reversal at 14.4 uM conc.
Felis catus [7] = experiment: % of maximum change of decrease in HR by vagal stimulation in anesthetized cat at 0.2umol/kg, by bolus injection
Felis catus [8] = experiment: Percentage of maximum change of heart rate in anesthetized cat at 0.4umol/kg, by bolus injection
How it was run: (§3)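 Anaesthetized cats, left for 1 h after surgery to stabilize. Tibialis anterior twitch was evoked via the sciatic nerve with supramaximal 0.25 ms pulses at 0.1 Hz. Rocuronium in phosphate buffer (pH 4) was infused continuously (10.24 ± 1.31 nmol kg-1 min-1). Increasing doses of agent in saline were then given as iv boluses while mean arterial blood pressure and heart rate were recorded; means of three independent experiments.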

Felis catus [9] = experiment: Percentage of maximum change in blood pressure in anesthetized cat dosed at 1.4 umol/kg (by bolus injection); how it was run: as §3
Felis catus [10] = experiment: % of maximum change of increase in contraction of nictitating membrane in anesthetized cat at 1.2umol/kg, by bolus injection
Felis catus [11] = experiment: Percentage of maximum change of heart rate in anesthetized cat at 0.8umol/kg, by bolus injection; how it was run: as §3
Felis catus [12] = experiment: Percentage of maximum change of heart rate in anesthetized cat at 0.2umol/kg, by bolus injection; how it was run: as §3
Felis catus [13] = experiment: Percentage of maximum change in blood pressure in anesthetized cat dosed at 0.6 umol/kg (by bolus injection); how it was run: as §3
Mus musculus [14] = organism: Mus musculus; experiment: In vitro reversal activity versus ~90% block by rocuronium in isolated mouse hemidiaphragm, expressed as % of maximum reversal at 3.6 uM conc.
Felis catus [15] = experiment: Percentage of maximum change of heart rate in anesthetized cat at 1.2umol/kg, by bolus injection; how it was run: as §3
Felis catus [16] = experiment: % of maximum change of increase in contraction of nictitating membrane in anesthetized cat at 1.6umol/kg, by bolus injection
Felis catus [17] = experiment: % of maximum change of decrease in HR by vagal stimulation in anesthetized cat at 0.4umol/kg, by bolus injection
Felis catus [18] = experiment: Percentage of maximum change of heart rate in anesthetized cat at 1.4umol/kg, by bolus injection; how it was run: as §3
Felis catus [19] = experiment: % of maximum change of decrease in HR by vagal stimulation in anesthetized cat at 0.8umol/kg, by bolus injection
Felis catus [20] = experiment: % of maximum change of decrease in HR by vagal stimulation in anesthetized cat at 1.4umol/kg, by bolus injection
Felis catus [21] = experiment: Percentage of maximum change in blood pressure in anesthetized cat dosed at 0.2 umol/kg (by bolus injection); how it was run: as §3
Felis catus [22] = experiment: % of maximum change of increase in contraction of nictitating membrane in anesthetized cat at 1.0umol/kg, by bolus injection
Felis catus [23] = experiment: % of maximum change of decrease in HR by vagal stimulation in anesthetized cat at 1.6umol/kg, by bolus injection
Felis catus [24] = experiment: Percentage of maximum change in blood pressure in anesthetized cat dosed at 0.4 umol/kg (by bolus injection); how it was run: as §3
Felis catus [25] = experiment: Percentage of maximum change of heart rate in anesthetized cat at 1.0umol/kg, by bolus injection; how it was run: as §3
Felis catus [26] = experiment: % of maximum change of decrease in HR by vagal stimulation in anesthetized cat at 1.0umol/kg, by bolus injection
Felis catus [27] = experiment: % of maximum change of increase in contraction of nictitating membrane in anesthetized cat at 1.8umol/kg, by bolus injection
Felis catus [28] = experiment: Percentage of maximum change in blood pressure in anesthetized cat dosed at 1.8 umol/kg (by bolus injection); how it was run: as §3
Felis catus [29] = experiment: Percentage of maximum change in blood pressure in anesthetized cat dosed at 1.0 umol/kg (by bolus injection); how it was run: as §3
Cavia porcellus [30] = experiment: In vivo reversal activity versus ~90% block by rocuronium in guinea pig, expressed as % of maximum reversal at 0.3 umol/kg conc.; how it was run: as §2
Felis catus [31] = experiment: Percentage of maximum change in blood pressure in anesthetized cat dosed at 1.6 umol/kg (by bolus injection); how it was run: as §3
Felis catus [32] = experiment: Percentage of maximum change of heart rate in anesthetized cat at 1.8umol/kg, by bolus injection; how it was run: as §3
Felis catus [33] = experiment: % of maximum change of increase in contraction of nictitating membrane in anesthetized cat at 1.4umol/kg, by bolus injection
Felis catus [34] = experiment: % of maximum change of increase in contraction of nictitating membrane in anesthetized cat at 0.2umol/kg, by bolus injection
Felis catus [35] = experiment: % of maximum change of increase in contraction of nictitating membrane in anesthetized cat at 0.6umol/kg, by bolus injection
Felis catus [36] = experiment: % of maximum change of decrease in HR by vagal stimulation in anesthetized cat at 1.2umol/kg, by bolus injection
Felis catus [37] = experiment: % of maximum change of decrease in HR by vagal stimulation in anesthetized cat at 1.8umol/kg, by bolus injection
Felis catus [38] = experiment: Percentage of maximum change of heart rate in anesthetized cat at 0.6umol/kg, by bolus injection; how it was run: as §3
Felis catus [39] = experiment: % of maximum change of decrease in HR by vagal stimulation in anesthetized cat at 0.6umol/kg, by bolus injection
Felis catus [40] = experiment: Percentage of maximum change of heart rate in anesthetized cat at 1.6umol/kg, by bolus injection; how it was run: as §3
Felis catus [41] = experiment: Percentage of maximum change in blood pressure in anesthetized cat dosed at 1.2 umol/kg (by bolus injection); how it was run: as §3
Felis catus [42] = experiment: Percentage of maximum change in blood pressure in anesthetized cat dosed at 0.8 umol/kg (by bolus injection); how it was run: as §3
Felis catus [43] = experiment: % of maximum change of increase in contraction of nictitating membrane in anesthetized cat at 0.8umol/kg, by bolus injection
Felis catus [44] = experiment: % of maximum change of increase in contraction of nictitating membrane in anesthetized cat at 0.4umol/kg, by bolus injection
Cavia porcellus [45] = experiment: In vivo reversal activity versus ~90% block by rocuronium in guinea pig, expressed as % of maximum reversal at 10 umol/kg conc.; how it was run: as §2
Mus musculus [46] = organism: Mus musculus; experiment: In vitro reversal activity versus ~90% block by rocuronium in isolated mouse hemidiaphragm, expressed as % of maximum reversal at 18 uM conc.

O=C([O-])CCSCC1O[C@@H]2O[C@@H]3C(CO)O[C@H](O[C@@H]4C(CO)O[C@H](O[C@@H]5C(CO)O[C@H](O[C@@H]6C(CO)O[C@H](O[C@@H]7C(CO)O[C@H](O[C@@H]8C(CO)O[C@H](O[C@@H]9C(CO)O[C@H](O[C@H]1C(O)C2O)C(O)C9O)C(O)C8O)C(O)C7O)C(O)C6O)C(O)C5O)C(O)C4O)C(O)C3O.[Na+] (some centres not stated)
EC50 (Mus musculus [1]): 17.2 µM | Max reversal (Cavia porcellus [2]): 100.6% | Max reversal (Mus musculus [3]): 94.5% | ED50 (Cavia porcellus [4]): 1.3 µmol/kg

CNC(=O)CSCC1O[C@@H]2O[C@@H]3C(CSCC(=O)NC)O[C@H](O[C@@H]4C(CSCC(=O)NC)O[C@H](O[C@@H]5C(CSCC(=O)NC)O[C@H](O[C@@H]6C(CSCC(=O)NC)O[C@H](O[C@@H]7C(CSCC(=O)NC)O[C@H](O[C@@H]8C(CSCC(=O)NC)O[C@H](O[C@@H]9C(CSCC(=O)NC)O[C@H](O[C@H]1C(O)C2O)C(O)C9O)C(O)C8O)C(O)C7O)C(O)C6O)C(O)C5O)C(O)C4O)C(O)C3O (some centres not stated)
EC50 (Mus musculus [1]): 6.4 µM | Max reversal (Cavia porcellus [5]): 102.2% | Max reversal (Mus musculus [6]): 79.6% | ED50 (Cavia porcellus [4]): 1.54 µmol/kg

O=C([O-])CCSCC1O[C@@H]2O[C@@H]3C(CSCCC(=O)[O-])O[C@H](O[C@@H]4C(CSCCC(=O)[O-])O[C@H](O[C@@H]5C(CSCCC(=O)[O-])O[C@H](O[C@@H]6C(CSCCC(=O)[O-])O[C@H](O[C@@H]7C(CSCCC(=O)[O-])O[C@H](O[C@@H]8C(CSCCC(=O)[O-])O[C@H](O[C@@H]9C(CSCCC(=O)[O-])O[C@H](O[C@H]1C(O)C2O)C(O)C9O)C(O)C8O)C(O)C7O)C(O)C6O)C(O)C5O)C(O)C4O)C(O)C3O.[Na+].[Na+].[Na+].[Na+].[Na+].[Na+].[Na+].[Na+] (some centres not stated)
Decrease (Felis catus [7]): -2.9% | EC50 (Mus musculus [1]): 1.2 µM | HR (Felis catus [8]): -5.5 beats min-1 | BP (Felis catus [9]): -3.3 mmHg | Max change (Felis catus [10]): 3.7% | HR (Felis catus [11]): -6.3 beats min-1 | HR (Felis catus [12]): -4.1% | BP (Felis catus [13]): 3.5 mmHg | Max reversal (Mus musculus [14]): 95.1% | HR (Felis catus [15]): -4 beats min-1 | Max change (Felis catus [16]): 3.7% | Decrease (Felis catus [17]): -6.7% | HR (Felis catus [18]): -3.7 beats min-1 | Decrease (Felis catus [19]): 2.2% | Decrease (Felis catus [20]): 0.7% | BP (Felis catus [21]): -7.3 mmHg | Max change (Felis catus [22]): 8.7% | Decrease (Felis catus [23]): 0% | BP (Felis catus [24]): -6.5 mmHg | HR (Felis catus [25]): -3.4 beats min-1 | Decrease (Felis catus [26]): 0% | Max change (Felis catus [27]): 12.5% | BP (Felis catus [28]): -5 mmHg | BP (Felis catus [29]): -3.2 mmHg | Max reversal (Cavia porcellus [30]): 92.5% | BP (Felis catus [31]): -5 mmHg | HR (Felis catus [32]): -14.3 beats min-1 | Max change (Felis catus [33]): 3.7% | Max change (Felis catus [34]): 0% | Max change (Felis catus [35]): 0% | Decrease (Felis catus [36]): 0% | Decrease (Felis catus [37]): 11% | HR (Felis catus [38]): -7.5 beats min-1 | Decrease (Felis catus [39]): -6.7% | HR (Felis catus [40]): -6.9 beats min-1 | BP (Felis catus [41]): -3.3 mmHg | ED50 (Cavia porcellus [4]): 0.03 µmol/kg | BP (Felis catus [42]): -3.3 mmHg | Max change (Felis catus [43]): 3.7% | Max change (Felis catus [44]): 0%

C[C@H](CSCC1O[C@@H]2O[C@@H]3C(CSC[C@H](C)C(=O)N4CCCC4C(=O)[O-])O[C@H](O[C@@H]4C(CSC[C@@H](C)C(=O)N5CCCC5C(=O)[O-])O[C@H](O[C@@H]5C(CSC[C@@H](C)C(=O)N6CCCC6C(=O)[O-])O[C@H](O[C@@H]6C(CSC[C@H](C)C(=O)N7CCCC7C(=O)[O-])O[C@H](O[C@@H]7C(CSC[C@@H](C)C(=O)N8CCCC8C(=O)[O-])O[C@H](O[C@@H]8C(CSC[C@H](C)C(=O)N9CCCC9C(=O)[O-])O[C@H](O[C@@H]9C(CSC[C@@H](C)C(=O)N%10CCCC%10C(=O)[O-])O[C@H](O[C@H]1C(O)C2O)C(O)C9O)C(O)C8O)C(O)C7O)C(O)C6O)C(O)C5O)C(O)C4O)C(O)C3O)C(=O)N1CCCC1C(=O)[O-].[Na+].[Na+].[Na+].[Na+].[Na+].[Na+].[Na+].[Na+] (some centres not stated)
EC50 (Mus musculus [1]): 33.9 µM | ED50 (Cavia porcellus [4]): 1.49 µmol/kg | Max reversal (Cavia porcellus [45]): 103.6% | Max reversal (Mus musculus [46]): 35.7%
